Broadly, the IC50 is the concentration needed to halve the response being measured. Higher therefore signals lower potency.

Calls of active or inactive are those of the source. No cut-off for these calls is given here.

For data set [1], the target named is Protein smoothened (Homo sapiens) (UniProt Q99835). Nature of the data set: Antagonist activity at wild-type Smo (unknown origin) expressed in mouse Shh Light2 cells assessed as suppression of Gli-mRNA expression measured after 36 hrs by dual luciferase reporter gene assay. The class given is cell-based. The following applies: in the assay text read “Gli-luciferase activity” for “Gli-mRNA expression”. In a few lines: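 Light II cells transfected with wild-type Smo plasmid to drive Gli-luciferase, exposed to compound for 36 h, then harvested for dual luciferase reporter assay. Mean ± SD.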
For orientation: In a reporter assay the amount or activity of a reporter protein is the signal.

The test system of a further data set is Medulloblastoma cell. Nature of the data set: Antiproliferative activity against mouse medulloblastoma cells isolated from Ptch+/- p53-/- mouse measured after 72 hrs by MTS assay. The class given is functional. An outline of the steps: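 Medulloblastoma cells from Ptch+/-;p53-/- allografts in nude mice, minced and collagenase-digested, grown in Neurobasal A with B-27, EGF 20 ng/ml, bFGF 20 ng/ml, nonessential amino acids and N-acetyl cysteine 60 µg/ml. Seeded in 96-well plates, treated 72 h, viability read by MTS; mean ± SD.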
(In general: Tetrazolium dyes change colour on reduction, which living cells bring about.)

A further data set has as its target Protein smoothened (Mus musculus, UniProt P56726). The data set is described as follows: Inhibition of Smo-mediated Hh signalling pathway in mouse Shh Light2 cells by Gli-luciferase reporter gene assay. The class given is cell-based. In a few lines:
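Light II cells (NIH-3T3 stably carrying a Gli-responsive firefly luciferase reporter plus a Renilla luciferase vector), seeded in 96-well plates and treated. Firefly/Renilla activity in the lysates read by dual luciferase assay on a luminometer. IC50 is the mean ± SD of three separate experiments.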

Data set [2] is described as follows: Cytotoxicity against mouse L1210 cells by MTT assay. In kind it is functional, cell-based.
Data set [3] is described as follows: Cytotoxicity against human KB cells. In kind it is toxicity, cell-based.
Data set [4] concerns the target Voltage-gated inwardly rectifying potassium channel KCNH2 (Homo sapiens, UniProt Q12809). Nature of the data set: Inhibition of human ERG.
The test system of the next data set is HEK293. The data set is described as follows: Inhibition of TNF-alpha stimulated NFkappaB transactivation in HEK293 cells at 20 uM measured after 24 hrs by dual luciferase reporter gene assay. The class given is cell-based. The following applies: Homo sapiens. An outline of the steps:
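HEK293 cells stimulated with TNF-α and treated for 24 h, then lysed for dual luciferase reporter analysis of NF-κB activity. Mean ± SD.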

Data set [5] concerns the target Protein smoothened (Homo sapiens) (UniProt Q99835). The note with it: HEK293, 5 uM.
For data set [6] the target is unchanged. The following applies: HEK293, 5 uM. The source holds these as a separate data set.
For a further data set, the system named is LS174T. Nature of the data set: Inhibition of PGE2-stimulated TCF/LEF transactivation in human LS174T cells at 20 uM measured after 6 hrs by dual luciferase reporter gene assay. The class given is cell-based. An outline of the steps: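 LS174T cells stimulated with PGE2 and treated for 6 h, then lysed for dual luciferase reporter analysis of TCF/LEF activity. Mean ± SD.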

Chain of Voltage-gated inwardly rectifying potassium channel KCNH2 (Q12809 whole entry): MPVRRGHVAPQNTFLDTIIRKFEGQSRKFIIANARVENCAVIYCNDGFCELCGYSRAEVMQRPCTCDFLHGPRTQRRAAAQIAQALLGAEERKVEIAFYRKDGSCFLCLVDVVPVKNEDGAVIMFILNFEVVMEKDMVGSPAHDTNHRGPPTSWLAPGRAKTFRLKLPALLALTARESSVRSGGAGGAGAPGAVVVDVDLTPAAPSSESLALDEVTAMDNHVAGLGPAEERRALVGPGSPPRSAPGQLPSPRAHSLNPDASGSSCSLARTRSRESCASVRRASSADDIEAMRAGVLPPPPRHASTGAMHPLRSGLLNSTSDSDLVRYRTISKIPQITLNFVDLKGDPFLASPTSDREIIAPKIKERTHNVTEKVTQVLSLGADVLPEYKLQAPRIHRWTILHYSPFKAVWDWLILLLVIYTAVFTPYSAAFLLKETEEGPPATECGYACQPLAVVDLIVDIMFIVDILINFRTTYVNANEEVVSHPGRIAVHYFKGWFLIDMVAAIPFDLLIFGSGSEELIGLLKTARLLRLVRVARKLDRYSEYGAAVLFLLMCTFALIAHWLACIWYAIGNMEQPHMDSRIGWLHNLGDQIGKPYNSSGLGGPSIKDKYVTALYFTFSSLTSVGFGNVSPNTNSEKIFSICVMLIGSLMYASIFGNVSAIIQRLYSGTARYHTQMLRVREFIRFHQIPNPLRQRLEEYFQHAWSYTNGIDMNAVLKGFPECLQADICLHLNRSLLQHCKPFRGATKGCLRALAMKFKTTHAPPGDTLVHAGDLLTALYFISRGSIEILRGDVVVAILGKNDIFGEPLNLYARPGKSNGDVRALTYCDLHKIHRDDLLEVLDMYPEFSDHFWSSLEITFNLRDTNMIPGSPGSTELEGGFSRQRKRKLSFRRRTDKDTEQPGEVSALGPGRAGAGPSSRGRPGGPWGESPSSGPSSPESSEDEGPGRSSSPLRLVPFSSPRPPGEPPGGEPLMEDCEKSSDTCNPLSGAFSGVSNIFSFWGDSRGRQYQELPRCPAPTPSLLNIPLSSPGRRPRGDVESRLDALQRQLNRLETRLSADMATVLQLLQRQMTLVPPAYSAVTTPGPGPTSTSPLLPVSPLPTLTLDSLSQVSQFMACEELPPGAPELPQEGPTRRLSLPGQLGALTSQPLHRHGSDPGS
Chain of Protein smoothened (Homo sapiens) (Q99835 whole entry): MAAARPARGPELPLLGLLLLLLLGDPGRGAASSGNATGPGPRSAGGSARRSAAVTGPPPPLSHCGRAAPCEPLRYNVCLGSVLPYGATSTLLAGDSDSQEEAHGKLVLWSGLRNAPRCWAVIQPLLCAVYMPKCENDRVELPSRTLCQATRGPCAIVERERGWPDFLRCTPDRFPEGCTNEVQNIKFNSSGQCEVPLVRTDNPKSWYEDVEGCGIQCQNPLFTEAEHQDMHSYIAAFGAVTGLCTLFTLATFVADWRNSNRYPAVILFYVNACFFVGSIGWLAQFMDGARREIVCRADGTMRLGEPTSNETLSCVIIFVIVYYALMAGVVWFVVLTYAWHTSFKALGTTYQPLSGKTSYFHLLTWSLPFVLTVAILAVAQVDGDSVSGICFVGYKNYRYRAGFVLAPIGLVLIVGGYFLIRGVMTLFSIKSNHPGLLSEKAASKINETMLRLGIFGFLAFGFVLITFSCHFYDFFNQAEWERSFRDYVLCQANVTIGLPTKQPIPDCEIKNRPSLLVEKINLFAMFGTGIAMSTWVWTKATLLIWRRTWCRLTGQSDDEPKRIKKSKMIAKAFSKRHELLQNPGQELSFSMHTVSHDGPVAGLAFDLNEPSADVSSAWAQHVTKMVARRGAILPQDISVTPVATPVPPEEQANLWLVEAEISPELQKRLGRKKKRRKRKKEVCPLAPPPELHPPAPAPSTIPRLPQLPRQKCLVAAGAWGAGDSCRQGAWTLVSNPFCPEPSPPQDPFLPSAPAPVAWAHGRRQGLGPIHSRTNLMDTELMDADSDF
Chain of Protein smoothened (P56726 whole entry): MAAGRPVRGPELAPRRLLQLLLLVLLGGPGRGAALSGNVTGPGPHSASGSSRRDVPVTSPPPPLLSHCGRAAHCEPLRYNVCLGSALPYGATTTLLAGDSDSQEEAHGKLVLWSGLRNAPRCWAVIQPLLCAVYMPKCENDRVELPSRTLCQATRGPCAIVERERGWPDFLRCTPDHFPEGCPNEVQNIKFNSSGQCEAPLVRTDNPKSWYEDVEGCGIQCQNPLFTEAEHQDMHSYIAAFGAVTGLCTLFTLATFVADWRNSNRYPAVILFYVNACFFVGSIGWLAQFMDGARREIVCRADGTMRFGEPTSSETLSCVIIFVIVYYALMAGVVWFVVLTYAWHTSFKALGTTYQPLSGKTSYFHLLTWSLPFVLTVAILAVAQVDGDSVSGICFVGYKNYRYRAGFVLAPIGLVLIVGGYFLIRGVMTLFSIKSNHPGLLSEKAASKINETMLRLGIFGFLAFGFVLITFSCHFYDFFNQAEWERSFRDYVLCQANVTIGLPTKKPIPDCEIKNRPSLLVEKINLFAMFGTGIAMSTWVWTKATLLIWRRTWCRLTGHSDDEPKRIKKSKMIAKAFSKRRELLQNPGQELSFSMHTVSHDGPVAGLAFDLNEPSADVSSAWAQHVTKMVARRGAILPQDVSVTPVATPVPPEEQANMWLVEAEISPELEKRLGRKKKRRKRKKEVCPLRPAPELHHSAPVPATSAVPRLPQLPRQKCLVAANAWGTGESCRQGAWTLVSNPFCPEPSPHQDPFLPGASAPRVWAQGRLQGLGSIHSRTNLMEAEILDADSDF

For `CS(=O)(=O)c1ccc(C(=O)Nc2ccc(Cl)c(-c3ccccn3)c2)c(Cl)c1`, the inhibition entry in data set [1] was “Dose-dependent effect”. Further, the Activity result in the data set on Medulloblastoma cell is “Dose-dependent effect”.

`C[C@H]1[C@@H](CC(=O)Nc2ccc(Cl)c(-c3ccccn3)c2)O[C@@H]2O[C@@]3(C)CC[C@H]4[C@H](C)CC[C@@H]1[C@@]24O3` had an IC50 at Protein smoothened of 184 nM.

On to `Cc1ccc2c(n1)[C@H]([C@@H](C)C(=O)Nc1ccc(Cl)c(-c3noc(C)n3)c1)CC[C@H]2C`, for which, at Protein smoothened, the IC50 was above 1000 nM.

With `C[C@H]1[C@@H](O[C@@H](C#N)c2ccc(Br)cc2)O[C@@H]2O[C@@]3(C)CC[C@H]4[C@H](C)CC[C@@H]1[C@@]24OO3`, the midpoint of inhibition in data set [2], the IC50, lay at 10 nM.

For `Cc1ccc2c(n1)[C@H]([C@@H](C)C(=O)Nc1ccc(Cl)c(-c3ccc(N4C[C@@H](C)O[C@@H](C)C4)cn3)c1)CC[C@H]2C`, the half-inhibitory concentration (IC50) against Protein smoothened is above 1000 nM.

As for `Cc1ccc2c(n1)[C@H]([C@@H](C)C(=O)Nc1ccc(Cl)c(-c3nc4ccccc4s3)c1)CC[C@H]2C`, the IC50 against Protein smoothened turned out to be 282 nM.

Take `C[C@@H]1CC[C@@H]2[C@]34OO[C@](C)(CC[C@@H]13)OC4O[C@]2(C)C(=O)Nc1ccc(Cl)c(-c2ccccn2)c1` (stereo partly drawn): the half-maximal inhibitory concentration (IC50) on Protein smoothened is 180 nM.

In turn, `Cc1ccc2c(n1)[C@H]([C@@H](C)C(=O)Nc1ccc(Cl)c(-c3nc4ccc(OC(F)(F)F)cc4n3C)c1)CC[C@H]2C` displayed a half-inhibitory concentration (IC50) against Protein smoothened of 52.6 nM.

In the case of `C[C@H]1[C@@H](CC(=O)Nc2ccc(Cl)c(-c3ccccn3)c2)O[C@@H]2O[C@@]3(C)CC[C@H]4[C@H](C)CC[C@@H]1[C@@]24OO3`, the IC50 in [3] is 6610 nM; at Protein smoothened it was 241 nM; in data set [4] it was above 15000 nM.

`CC(=O)Nc1nc2c(s1)C[C@@H]1[C@H](C2)[C@H]([C@@H](C)C(=O)Nc2ccc(Cl)c(-c3ccccn3)c2)CC[C@H]1C`: on Protein smoothened, the 50% inhibitory concentration (IC50) was above 1000 nM.

In turn, `Cc1nc2c(s1)C[C@@H]1[C@H](C2)[C@H]([C@@H](C)C(=O)Nc2ccc(Cl)c(-c3ccccn3)c2)CC[C@H]1C` registered an IC50 at Protein smoothened above 1000 nM.

With `C[C@@H]1CC[C@@H]([C@@H](C)C(=O)Nc2ccc(Cl)c(-c3ccccn3)c2)c2nc(CN3CCOCC3)ccc21`, the 50% inhibitory concentration (IC50) in data set [3] was above 20000 nM; against Protein smoothened, 155 nM; in data set [4], 3310 nM.

Compound `Cc1ccc2c(n1)[C@H]([C@@H](C)C(=O)Nc1ccc(Cl)c(-c3nnc(-c4ccnn4C)s3)c1)CC[C@H]2C` registered an IC50 at Protein smoothened of 265 nM.

Compound `C[C@@H]1CC[C@@H]([C@@H](C)C(=O)Nc2ccc(Cl)c(-c3ccccn3)c2)[C@H]2CC(O)CC[C@H]21` (stereo partly drawn) gave an IC50 on Protein smoothened above 1000 nM.

Compound `Cc1ccc2c(n1)[C@H]([C@@H](C)C(=O)Nc1ccc(Cl)c(-c3nc4ccccc4o3)c1)CC[C@H]2C` displayed an IC50 at Protein smoothened of 243 nM.

With `C[C@@H]1CC[C@@H]([C@@H](C)C(=O)Nc2ccc(Cl)c(-c3ccccn3)c2)C2=CC(=O)CC[C@H]21`, on Protein smoothened, the IC50 was above 1000 nM.

For `Cc1ccc(S(=O)(=O)/C=C/C#N)cc1`, the inhibition result in the data set on HEK293 is “Active”.

Regarding `Cc1ccc2c(n1)[C@H]([C@@H](C)C(=O)Nc1ccc(Cl)c(-c3nc4cc(OC(F)(F)F)ccc4n3C)c1)CC[C@H]2C`, the IC50 against Protein smoothened was 84.5 nM.

Turning to `CC1=C2C[C@H]3[C@@H](CC=C4C[C@@H](O)CC[C@@]43C)[C@@H]2CC[C@]12O[C@@H]1C[C@H](C)CN[C@H]1[C@H]2C`, the inhibition result in data set [5] and in data set [6] was “Active” each time.

`C[C@@H]1CC[C@@H]([C@@H](C)C(=O)Nc2ccc(Cl)c(-c3ccccn3)c2)[C@H]2CC(=O)CC[C@H]21` had an IC50 against Protein smoothened of 290 nM.

`COC(=O)[C@H](C)c1ccc(C)c2ccc(C(=O)Nc3ccc(Cl)c(-c4ccccn4)c3)nc12`: on Protein smoothened, the IC50 worked out at 270 nM.

Take `Cc1ccc2c(n1)[C@H]([C@@H](C)C(=O)Nc1ccc(Cl)c(-c3ccccn3)c1)CC[C@H]2C`: the IC50 in data set [3] is 15000 nM; on Protein smoothened it was 212 nM; in data set [4], above 15000 nM.

As to `C[C@@H]1CC[C@@H]([C@@H](C)C(=O)Nc2ccc(Cl)c(-c3ccccn3)c2)[C@H]2Cc3c(c4ccccc4n3C)C[C@H]21`, it took 476 nM to reach half-maximal inhibition on Protein smoothened (IC50).

Compound `Cc1ccc2c(n1)[C@H]([C@@H](C)C(=O)Nc1ccc(Cl)c(-c3nc(C4CC4)no3)c1)CC[C@H]2C` had an IC50 against Protein smoothened of 220 nM.

Regarding `C[C@@H]1CC[C@@H]([C@@H](C)C(=O)Nc2ccc(Cl)c(-c3ccccn3)c2)[C@H]2CC(=O)C=C[C@H]21`, the IC50 on Protein smoothened was above 1000 nM.

Turning to `O=S(=O)(NCCNC/C=C/c1ccc(Br)cc1)c1cccc2cnccc12`, the inhibition result in the data set on LS174T was “Active”.

For the compound `Cc1ccc2c(n1)[C@H]([C@@H](C)C(=O)Nc1ccc(Cl)c(-c3nc4ccccc4[nH]3)c1)CC[C@H]2C`, the IC50 against Protein smoothened fell in the range of 45.9 to 46 nM.

For `Cc1ccc2c(n1)[C@H]([C@@H](C)C(=O)Nc1cccc(-c3ccc(OC(F)(F)F)cc3)c1C)CC[C@H]2C`, the IC50 against Protein smoothened came out at 1000 nM.

Consider `C[C@@H]1CC[C@@H]([C@@H](C)C(=O)Nc2ccc(Cl)c(-c3ccccn3)c2)[C@H]2Cc3c(cnn3-c3ccccc3)C[C@H]21`, for which the IC50 at Protein smoothened amounted to 327 nM.

For the compound `Cc1ccc2c(n1)[C@H]([C@@H](C)C(=O)Nc1ccc(Cl)c(-c3nnc(-c4ccnn4C)o3)c1)CC[C@H]2C`, the IC50 against Protein smoothened was 588 nM.

Source of the values: ChEMBL document CHEMBL3864137, “Design, Synthesis, and Pharmacological Evaluation of 2-(2,5-Dimethyl-5,6,7,8-tetrahydroquinolin-8-yl)-N-aryl Propanamides as Novel Smoothened (Smo) Antagonists” (J Med Chem, 2016).
